Shown are actives, neighbours in structure and some others; about 4.5% of the full set was active somewhere.
OX1R antag-1 – OX1R (human) antagonism | O43613 | OX1R-expressing cells, FRET antagonist read-out | inhibition, % at 6.6 µM | hit rate 1.8% among 330,000 | AID 485270; in the data active means inhibition mostly above about 38%, no sharp cut-off; inactive means mostly below about 40%;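 further: 0% = agonist challenge alone and 100% = reference antagonist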
Target sequence (O43613 whole entry, looked up): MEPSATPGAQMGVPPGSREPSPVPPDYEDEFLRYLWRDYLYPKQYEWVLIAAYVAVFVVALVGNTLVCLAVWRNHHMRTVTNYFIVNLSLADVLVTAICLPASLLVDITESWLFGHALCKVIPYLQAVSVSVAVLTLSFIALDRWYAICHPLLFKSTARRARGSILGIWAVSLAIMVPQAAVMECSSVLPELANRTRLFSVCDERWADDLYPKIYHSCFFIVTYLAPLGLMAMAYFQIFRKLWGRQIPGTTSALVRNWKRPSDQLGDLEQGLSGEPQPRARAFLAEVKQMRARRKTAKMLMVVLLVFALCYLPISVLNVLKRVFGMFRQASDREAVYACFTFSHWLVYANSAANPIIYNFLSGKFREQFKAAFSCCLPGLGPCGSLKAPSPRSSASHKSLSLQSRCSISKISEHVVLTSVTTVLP
CHO parental Ca – counter-screen: ATP calcium response change in parental CHO cells. parental CHO-K1, ATP-induced calcium, Fluo-8 fluorescence. inhibition, % at 5.6 µM. hit rate 0.63% among 330,000;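 active means inhibition above that plate's mean sample inhibition plus 3 SD, cut at about 26% in these data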;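 further: 0% = ATP-challenged DMSO wells and 100% = DMSO wells without ATP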
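Test system: untransfected parental CHO cell line; also added: ATP stimulus; dosing: 5.6 µM, single dose; signal: calcium-sensitive Fluo-8 fluorescence; measure: percent inhibition of ATP-evoked calcium rise, normalized to controls; benchmarks: low control ATP plus DMSO, high control DMSO only; replication: one well per compound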
TAAR1 antag – human TAAR1 antagonism; hit rate 1.5% among 360,000; AID 624466; Q96RJ0; CHO RD-HGA16 TAAR1, Fluo-8 calcium fluorescence, antagonist; inhibition, % at 3 µM;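 active means inhibition above a per-plate cutoff, the mean inhibition of test compounds on that plate plus 3 SD, cut at about 49% in these data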;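 further: 0% = DMSO plus EC80 beta-PEA response and 100% = DMSO alone without agonist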
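Material: CHO RD-HGA16 cells bearing hTAAR1; compound dosing: one-point dosing, 3 µM nominal final; schedule: dye loading 75 min at 37 °C, then 30 min room temperature; measured by: calcium fluorescence with Fluo-8; control set: vehicle and agonist controls; replication: n of 1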
OX1R antag-2 – human HCRTR1 antagonism; hit rate 0.43% among 330,000; inhibition, % at 5 µM; O43613; CHO/OX1R cells, Fluo-8 calcium fluorescence, orexin A;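 active means inhibition above its plate's threshold, mean inhibition of all tested compounds on the plate plus 3 SD, cut at about 37% in these data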;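 further: 0% = orexin A challenge wells and 100% = SB-334867-A antagonist wells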
TAAR1 ag – agonists of human TAAR1; AID 624467; hit rate 0.99% among 360,000; CHO RD-HGA16 TAAR1, Fluo-8 calcium fluorescence; vehicle wells 0%, saturating PEA agonist 100%; activation, % at 3 µM; Q96RJ0;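 active means activation above the mean activation of all test compounds in the run plus 3 SD, cut at about 38% in these data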
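Test system: RD-HGA16 (CHO) cells co-expressing Gα16 and hTAAR1 | Doses: Single dose, 3 µM | Schedule: 17-24 h seeding, 75 min 37 °C dye, 30 min RT | Evaluation: % activation from peak over basal fluorescence ratio, DMSO-to-PEA scaled | Technique: Kinetic Fluo-8 calcium fluorescence | Benchmarks: Low control DMSO, high control PEA (EC100)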
GPR7 antagonist – blocks human GPR7 receptor signaling; P48145; GPR7-expressing cells, fluorescence antagonist assay; inhibition, % at 4.4 µM; hit rate 1.1% among 290,000; AID 1861; in the data active means inhibition above about 16%, passing the limit was not always enough;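 further: cells stimulated with the agonist NPW; 0% = agonist with vehicle and 100% = vehicle without agonist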
Active calls of the source: *; / = no result given.

SMILES | OX1R antag-1 | CHO parental Ca | TAAR1 antag | OX1R antag-2 | TAAR1 ag | GPR7 antagonist
CCOc1ccc(Cn2ccnc2)cc1[N+](=O)[O-] | 19 | -8 | -9 | -6 | 0 | -3
O=C(/C=C/c1ccc(OCCCF)cc1)Nc1ccnc(-c2cccnc2)n1 | 28 | -5 | 55* | -15 | 19 | 2
O=C(Nc1ccccc1O)c1ccc2c(c1)C(=O)N(c1ccccc1)C2=O | / | / | -17 | / | 3 | 13
Cc1ccsc1C(=O)Nc1ccc(OCc2ccccc2)cc1 | 41 | 15 | 54* | -8 | 17 | 7
O=S1(=O)N[C@@H](Cc2ccccc2)COc2cccc(NCCO)c21 | / | / | 14 | / | 0 | /
Cc1cc(C)c(C#N)c(OCC2CCCO2)n1 (centres undefined) | / | / | -5 | / | -1 | /
CCN1C(=O)/C(=C2/C=CC=CN2C)SC1=S | 46* | 5 | -5 | 4 | 6 | 4
N#Cc1ccc(-c2ccc(OCC(=O)Nc3cccnc3)cc2)cc1 | / | / | 59* | / | 10 | 10
CCOc1ccc(-c2cc(C(=O)Nc3ccc(C)c(NS(C)(=O)=O)c3)[nH]n2)c(C)c1 | / | / | 7 | / | 5 | /
Cc1ccc(S(=O)(=O)N2CCOCC2)cc1NC(=O)COC(=O)COc1cccc2c1OC(C)(C)C2 | 13 | -12 | -2 | -13 | 5 | /
COc1ccc(-c2ccc(C(=O)NCCc3ccccc3)c3occc23)c(C)c1 | / | / | 29 | / | 3 | /
Cc1csc(=O)n1CC(=O)OCC(=O)NNC(=O)c1ccc([N+](=O)[O-])cc1 | 76* | 0 | -17 | -1 | 1 | /
CC[C@H](C)Cc1cn([C@@H](CCCCNC(=O)OC(C)(C)C)C(=O)NCCCCCCCCCCC(=O)N2CCN(C(=O)OC(C)(C)C)CC2)nn1 | 8 | 20 | 63* | 8 | 14 | /
COc1cc(C)ccc1OCc1cc(C(=O)N2CCC(c3ccc(F)cc3)C2)no1 (centres undefined) | 20 | -9 | -14 | -19 | 0 | -9
CC(=O)NC(c1cccc(F)c1)c1nc(-c2cccc(C(F)(F)F)c2)cs1 (centres undefined) | / | / | -6 | / | 4 | /
COc1ccccc1NC(=O)c1ccc2c(O)c(S(=O)(=O)c3ccccc3)c(=O)[nH]c2c1 | 13 | 2 | 4 | -3 | 0 | -2
COc1ccc(N2CCN(C(=O)CCCCCn3c(=S)[nH]c4ccc(N5CCOCC5)cc4c3=O)CC2)cc1 | / | / | 56* | / | 9 | /
O=C(c1cccc([N+](=O)[O-])c1)c1ccc2c(c1)C(=O)NC2=O | 54* | 10 | 8 | -1 | 5 | -3
Cc1ccc(CN2CCCN(Cc3ccc(F)cc3Cl)S2(=O)=O)cc1 | -2 | 47* | 3 | -5 | 2 | 0
COCCNC(=O)c1ccc2c(c1)C(=O)c1ccccc1-2 | 37* | -10 | -1 | -20 | 2 | 9
Cc1ccc(-n2nnnc2SCC(=O)NC2CCS(=O)(=O)C2)c(C)c1 (centres undefined) | / | / | -29 | / | 0 | /
CC1=C(C(=O)N2CCOCC2)CC(CC(=O)NCCc2ccccn2)C(=O)N1Cc1ccc(C(C)(C)C)cc1 (centres undefined) | / | / | 3 | / | 1 | /
O=C(OCC(=O)c1c[nH]c2ccccc12)c1ccc([N+](=O)[O-])s1 | 51* | -2 | 7 | 2 | 25 | -2
CC(C)CN(C(=O)CCCOc1ccc(Cl)cc1Cl)c1c(N)n(Cc2ccccc2)c(=O)[nH]c1=O | 39* | -28 | -21 | 12 | 0 | /
CCn1c(O)c(/C=C2\C=Nc3ccccc32)sc1=Nc1ccc(C)cc1 | 18 | -9 | -1 | -28 | 9 | 1
SMILES | OX1R antag-1 | CHO parental Ca | TAAR1 antag | OX1R antag-2 | TAAR1 ag | GPR7 antagonist
C=CCn1c(SCc2ccc(C#N)cc2)nnc1-c1cccc(Cl)c1 | 50 | -11 | 23 | -8 | 2 | -7
O=C(Nc1nnc(-c2ccc(Br)cc2)o1)c1cccc(N2C(=O)CCC2=O)c1 | 22 | -25 | -8 | -16 | 2 | /
O=[N+]([O-])c1ccc2cn[nH]c2c1 | 49* | -1 | -3 | -9 | 1 | -9
Cc1ccc(C(C)C)c(OCC(=O)NS(=O)(=O)c2ccc(Cl)cc2)c1 | 59* | -13 | -14 | -7 | -1 | -15
O=C(Cn1ncc(Cl)c(Cl)c1=O)N1CCN(S(=O)(=O)c2ccc3ccccc3c2)CC1 | 17 | 31* | 19 | 36 | 8 | 40*
COCc1cc(C)nc(SCc2ccccc2Cl)c1C#N | -3 | -11 | 8 | -27 | 1 | -8
C[C@@H]1CCCCO[C@H](CN(C)Cc2ccc(C(=O)O)cc2)[C@H](C)CN([C@@H](C)CO)C(=O)c2cc(NC(=O)Nc3ccc(C(F)(F)F)cc3)ccc2O1 | / | / | -17 | / | 2 | /
Cc1ccc2nc(N(CCCN(C)C)C(=O)COc3ccc(Cl)cc3)sc2c1 | 1 | -2 | 10 | -12 | 45* | -7
CCc1cccc(C)c1NC(=O)Cn1c(NCCO)nc2ccccc21 | 5 | -1 | 9 | 17 | 0 | 9
COc1ccccc1Nc1ccc([N+](=O)[O-])cc1N | 16 | -10 | 11 | -26 | 7 | -3
Cc1ccc(-c2csc(NCCn3c(-c4ccncc4)nc4ccccc43)n2)cc1 | 60* | -30 | 41 | -10 | 15 | 6
COCCNC(=S)N(C)[C@H]1C[C@H]2c3[nH]c4c(-c5ccccc5)cccc4c3CCN2C[C@H]1[C@H](C)O | / | / | -6 | / | 3 | /
CC(=O)NC(c1ccccc1)c1nc(-c2ccc(Cl)cc2)cs1 (centres undefined) | / | / | -11 | / | 1 | /
COCCNC(=O)C(c1ccc(C)o1)N(Cc1ccc(OC)cc1)C(=O)Cn1nnc2ccccc21 (centres undefined) | 21 | -10 | 31 | -14 | 41* | 3
COc1ccc(C)cc1NC(=O)c1nn(C)c(C(=O)Nc2cc(C)ccc2OC)c1[N+](=O)[O-] | 34* | -17 | -30 | -5 | 4 | -20
CCOC(=O)C1=C(Cc2ccc(F)cc2)C(=O)c2ccccc2C1=O | 21 | -14 | 52* | -13 | 31 | -2
CC(=O)OCCNC(=O)c1cc2ccccc2oc1=O | 70* | 11 | 10 | 2 | 11 | -12
Cc1noc(C)c1NC(=O)Nc1ccc2c(c1)C(=O)N([C@H](C)CO)C[C@H](C)[C@@H](CN(C)S(=O)(=O)c1cccs1)O2 | 5 | 10 | 4 | 3 | 0 | /
O=C(COC(=O)CSc1ccc(F)cc1)NCC1CCCCC1 | 11 | -7 | -34 | 4 | 1 | -11
O=C(NCc1cccnc1)/C(=C\c1ccc(-c2ccc(Cl)c(Cl)c2)o1)S(=O)(=O)c1ccccc1 | 25 | 1 | 28 | -13 | 10 | 31*
CS(=O)(=O)Nc1ccccc1C(=O)Nc1cc(Cl)cc(Cl)c1 | 46* | 19 | 23 | 11 | 15 | -3
CCN(CC)c1ccc2cc(C(=O)c3cccs3)c(=O)oc2c1 | / | / | -14 | / | 7 | /
CC(C)c1cccc(C2=CC(=O)C[C@H](c3ccc(F)cc3)C2)c1 | 16 | -27 | 52* | -6 | 6 | /
O=C(CN1C(=O)C(=O)N(C2CCCC2)C1=O)Nc1ccccc1OC(F)F | 3 | -10 | -7 | -24 | 3 | /
